# SR-BI DiI-HDL act – activators of SR-BI mediated DiI-HDL uptake, primary screen, ldlA[mSR-BI] CHO cells, DiI fluorescence; 3 h; 100 = double the neutral-control signal; actives 0.096% (n = 320,000); activation, % at 12.5 µM;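 active = mean replicate activation of at least 60% and every replicate at or above 60%; inconclusive = mean or all-replicate condition met, but not both; inactive = mean below 60% and not all replicates reaching 60%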;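 note: 0% = median plate neutral-control signal and 100% = twice that signal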
#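 system = CHO ldlA[mSR-BI] cells, LDL receptor-null, SR-BI overexpressing | medium = Ham's F12 with 0.5% BSA, HEPES 25 mM, pH 7.4 | probe or stimulus = DiI-HDL 10 µg/mL | compound dosing = single-point compound dose | incubation = compound exposure 3 h, 37 °C | technique = DiI fluorescence, bottom read | read-out = cell-associated DiI fluorescence as measure of HDL uptake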
# Rtt109 Vps75 – inhibitors of C. albicans Rtt109/Vps75 HAT, primary screen, biochemical, ThioGlo CoA-SH fluorescence, plate reader. AID 540336, 2011. Histone acetyltransferase RTT109 (Candida albicans (strain SC5314 / ATCC MYA-2876)), …. purified Rtt109/Vps75, 4 h. inhibition, % at 34.9 µM. actives 0.16% (n = 330,000);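 active = inhibition of at least 50% in every replicate; inconclusive = best replicate reaches 50% inhibition but some replicates fall short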
# HIV Env fusion – inhibitors of HIV-1 Env-driven cell-cell fusion, primary screen, HeLa-JRFL effector, CEM21 target cells, luciferase. inhibition, % at 12.3 µM. actives 1.1% (n = 360,000). AID 651610, 2012;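 active = mean replicate inhibition score of at least 50 and every replicate individually at or above 50; inconclusive = only one of the two criteria met; inactive = mean below 50 and not all replicates reaching 50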;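 note: 0% = plate neutral controls and 100% = maraviroc near 300 nM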
# Glyco luc inh – increase of ERlucT glycosylation luciferase signal, primary screen, N-linked glycosylation inhibitor project, D54 ERlucT cells, luminescence, set 2 | D54 ERlucT glycosylation luciferase reporter, 24 h; percent of 100 nM tunicamycin response | reporter increase, % at 12.5 µM | actives 0.23% (n = 360,000) | AID 588692, 2011;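 active = mean luciferase reporter signal, scaled so untreated is 0 and the glycosylation-blocking control 100, at or above a set limit in every replicate; inconclusive = mean reaches the limit but not every replicate does; inactive = mean below the limit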;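 note: luciferase carries N-glycosylation sites so blocking glycosylation raises the light; 0% = median of neutral control wells and 100% = median of 100 nM tunicamycin wells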
# SR-BI DiI inh – inhibitors of SR-BI mediated HDL lipid uptake, primary screen, ldlA[mSR-BI] cells, fluorescence, single point. Scavenger receptor class B member 1 (Mus musculus), Q61009. ldlA[mSR-BI] CHO cells, DiI-HDL uptake fluorescence, 3 h. inhibition, % at 12.5 µM. actives 0.96% (n = 320,000);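 active = mean replicate inhibition of at least 70% and a set share of replicates each scoring 70 or more; inconclusive = meets just one of the two criteria; inactive = fails both criteria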;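 note: 0% = median of neutral control wells and 100% = median of positive control wells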
# Target sequence (Q61009 whole entry, looked up): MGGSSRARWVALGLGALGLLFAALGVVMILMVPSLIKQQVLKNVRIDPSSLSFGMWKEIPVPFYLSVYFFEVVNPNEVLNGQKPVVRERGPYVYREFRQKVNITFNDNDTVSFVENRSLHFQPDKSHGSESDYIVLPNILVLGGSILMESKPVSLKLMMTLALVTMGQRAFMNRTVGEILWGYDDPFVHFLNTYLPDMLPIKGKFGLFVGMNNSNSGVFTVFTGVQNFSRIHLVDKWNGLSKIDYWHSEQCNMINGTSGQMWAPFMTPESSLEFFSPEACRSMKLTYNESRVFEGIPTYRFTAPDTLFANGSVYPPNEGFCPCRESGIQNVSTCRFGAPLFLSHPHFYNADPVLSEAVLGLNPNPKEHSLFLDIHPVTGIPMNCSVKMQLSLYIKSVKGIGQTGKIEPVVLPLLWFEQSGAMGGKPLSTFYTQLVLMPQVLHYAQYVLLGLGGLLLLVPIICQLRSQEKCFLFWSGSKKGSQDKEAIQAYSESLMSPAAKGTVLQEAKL
# PglD inh – C. jejuni PglD acetyltransferase inhibitors, primary screen, biochemical, DTNB colorimetric, single point | UDP-N-acetylbacillosamine N-acetyltransferase PglD (Campylobacter jejuni) | purified PglD enzyme, DTNB colorimetric CoA detection | inhibition, % at 12.5 µM | actives 0.098% (n = 360,000) | AID 602405, 2012; in the data active = inhibition above about 16%, passing the limit was not always enough; inconclusive = no clear call, values can overlap the other calls
# Numbers without * were called inactive; ? = inconclusive; . = not tested or not shown; [ ] = remark or other dose. Hits are enriched below; roughly 1.9% of the tested compounds scored in any of these assays.
SMILES,SR-BI DiI-HDL act,Rtt109 Vps75,HIV Env fusion,Glyco luc inh,SR-BI DiI inh,PglD inh
CC(=O)c1ccc(-c2cnc3c(NC=O)cc(-c4ccccc4Oc4ccccc4)cn23)cc1,.,.,56*,11,.,-2
C[C@@H]1CCCCO[C@@H](CN(C)Cc2ccc(C(F)(F)F)cc2)[C@H](C)CN([C@@H](C)CO)C(=O)c2cc(NC(=O)Nc3ccc4c(c3)OCO4)ccc2O1,.,.,55*[16.7 µM],.,.,2
CS(=O)(=O)c1ccc(N)c(SSc2cc(S(C)(=O)=O)ccc2N)c1,-4,182*,-1,1,4,1
CO[C@@H]1CN(C)C(=O)c2cc(NC(=O)C3CCC3)ccc2OC[C@@H](C)N(C)C[C@@H]1C,.,.,17[16.7 µM],.,.,2
Cc1[nH]c2ccccc2c1/C=N/Nc1ccccc1[N+](=O)[O-],-129,-8,-23,1,129*,.
COc1ccc(CN2CCC(C)(Oc3ccc4c(c3)OCO4)C2)c2ccccc12 (centres undefined),.,.,70*,0,.,-2
COc1ccc(-c2nn(-c3ccccc3)cc2/C=N/N2C(=O)CSC2=S)cc1,-60,-16,67*,0,60,-6
CC(C)(C)c1ccc(C(=O)OCC(=O)Nc2cccc(S(=O)(=O)NC3=NCCC3)c2)cc1,.,.,4,2,.,4
C/C(=N\NS(=O)(=O)c1ccc([N+](=O)[O-])cc1)c1c[nH]c2ccccc12,6,3,-1,0,-6,-8
COc1ccc(C2C3=C(CC(C)(C)CC3=O)Oc3ncn(Cc4ccccc4)c(=N)c32)cc1 (centres undefined),8,6,61*,-5,-8,0
CCOc1ccc(/C=C/C(=O)c2ccccc2)cc1OC,-3,-5,2,26*,3,.
Cc1nc2cc(-c3ccccc3)sc2c(=O)n1N,-3,7,64*,-22,3,.
Oc1cccc(Nc2c3ccccc3nc3ccccc23)c1,-7,-1,-27,62*,7,1
Cc1ccc(S(=O)(=O)N(C)C[C@H]2OCCCC[C@H](C)Oc3ccc(NC(=O)Cc4ccccc4)cc3C(=O)N([C@@H](C)CO)C[C@H]2C)cc1,.,.,-11[16.7 µM],.,.,-13
OCC1OC(n2ccc3c(NO)ncnc32)C(O)C1O (centres undefined),13,3,91*,-17,-13,.
O=C1[C@H](Cc2ccccc2)NCCCC[C@@H](c2ccco2)N1Cc1ccccc1,1,-1,58*,-1,-1,4
CS(=O)(=O)c1ncc(Cl)c(C(=O)Nc2ccc(N3CCOCC3)cc2)n1,9,110*,.,-15,-9,.
CN(C)c1ccc(C2CC(=O)OC3=C2C(=O)CC(C)(C)C3)cc1 (centres undefined),68*,4,-5,2,-68,.
CCn1ncc(C2=NOC(C(=O)Nc3ccc(C)cc3)C2)c1C (centres undefined),37,4,42*,-1,-37,.
COc1ccc(S(=O)(=O)Nc2ccc3c(c2)C(=O)N([C@H](C)CO)C[C@@H](C)[C@H](CN(C)C(=O)Cc2ccccc2)OCCCC[C@@H](C)O3)cc1,.,.,-11[16.7 µM],.,.,0
CO[C@@H]1CN(C)C(=O)c2ccc(NC(=O)C3CCC3)cc2OC[C@@H](C)N(Cc2ccncc2)C[C@@H]1C,.,.,.,.,.,1
C[C@@H](NC(=O)C[C@@H]1C[C@@H]2c3cc(NC(=O)c4ccc5c(c4)OCO5)ccc3O[C@@H]2[C@H](CO)O1)c1ccccc1,.,.,2[16.7 µM],.,.,3
COc1ccccc1-c1ccc2c(c1)C(C)(Cc1cc(Cl)ccc1C(F)(F)F)C(=O)N2 (centres undefined),.,.,-3,-6,.,2
COc1ccc(S(=O)(=O)Nc2ccc3c(c2)C(=O)N([C@H](C)CO)C[C@@H](C)[C@@H](CN(C)S(=O)(=O)c2ccc(F)cc2)OCCCC[C@H](C)O3)cc1,.,.,-3[16.7 µM],.,.,1
O=C(C[C@@H]1CC[C@@H](NC(=O)c2ccc(F)cc2)[C@@H](CO)O1)NCc1ccncn1,.,.,.,.,.,0
SMILES,SR-BI DiI-HDL act,Rtt109 Vps75,HIV Env fusion,Glyco luc inh,SR-BI DiI inh,PglD inh
C[C@@H]1CN([C@H](C)CO)C(=O)c2cc(-c3ccccc3F)cnc2O[C@H]1CN(C)Cc1cccc(F)c1,.,.,24[16.7 µM],.,.,3
COc1cccc(NC(=O)C(c2ccccc2)N2CCCCC2)c1 (centres undefined),-9,-2,19,-3,9,.
COCCn1c(=N)c(C(=O)NCCc2ccccc2)cc2c(=O)n3cccc(C)c3nc21,11,-468,.,0,-11,.
COc1ccccc1NC(=O)N[C@@H]1CC[C@H](CCNS(=O)(=O)c2ccccc2)O[C@H]1CO,.,.,8[16.7 µM],.,.,.
CCCNC(=O)Nc1ccc2c(c1)OC[C@@H](C)N(Cc1ccc(-c3ccccn3)cc1)C[C@@H](C)[C@@H](OC)CN(C)C2=O,.,.,.,.,.,-1
CCn1c2ccccc2c2cc(NC(=O)CSc3nnc(-c4ccccc4OC)n3N)ccc21,-50,7,133*,0,50,.
CCCCN1CC(COCc2ccccc2)Oc2cccc(Oc3ccc(C(C)C)cc3)c2S1(=O)=O (centres undefined),-3,-1,63*,-5,3,1
C[C@@H](NC(=O)C[C@H]1C=C[C@@H](NC(=O)CN2CCOCC2)[C@H](CO)O1)c1ccccc1,.,.,1[16.7 µM],.,.,2
COCC(=O)N(C)C[C@@H]1Oc2cc(C#Cc3cccnc3)ccc2S(=O)(=O)N([C@@H](C)CO)C[C@H]1C,.,.,13[16.7 µM],.,.,-4
CCC(C)(C)n1nnnc1C(c1ccc2ncccc2c1)N1CCCCCC1 (centres undefined),.,-3,29*,1,.,-5
CC(=O)N(C)C[C@@H]1Oc2ncc(-c3cccc(F)c3)cc2C(=O)N([C@H](C)CO)C[C@@H]1C,.,.,15[16.7 µM],.,.,-2
COc1ccc(OC)c(C2=NOC(C(=O)N3CCN(c4ccccc4)CC3)C2)c1 (centres undefined),-71,1,-22,-3,71*,-1
CCC(=O)Nc1ccc2c(c1)C(=O)N(C)[C@H]1CC[C@@H](CC(=O)NCC3CC3)O[C@@H]1CO2,.,.,4[16.7 µM],.,.,0
CCCNC(=O)N(C)C[C@@H]1Oc2ncc(-c3ccccc3)cc2C(=O)N([C@@H](C)CO)C[C@@H]1C,.,.,3[16.7 µM],.,.,-3
CSc1cccc(NC(=O)C2CCCN2S(=O)(=O)c2ccc(Br)s2)c1 (centres undefined),-9,-7,60*,-1,9,2

# Source: PubChem
